Data taken from ChEMBL document CHEMBL3616436, “Synthesis, cytotoxicity and antimicrobial activity of thiourea derivatives incorporating 3-(trifluoromethyl)phenyl moiety” (Eur J Med Chem, 2015).
Converted amounts (≈) assume the structure as drawn.

Legend:
[1] = test system: Mammalian orthoreovirus 1; assay: Antiviral activity against Reovirus type-1 ATCC VR-214 infected in BHK cells assessed as protection against virus-induced cytopathogenicity after 3 to 4 days by MTT assay; assay type: functional, cell-based; conditions: Mammalian orthoreovirus 1, ATCC VR-214, BHK
Method in brief: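 Cells seeded in 96-well plates (BHK 5x10^4, MDBK 3x10^4 cells/well), grown overnight to confluence, infected at m.o.i. 0.01 (BHK for Reo-1, MDBK for BVDV); serial compound dilutions in maintenance medium with 0.5% inactivated FBS added after 1 h; viability by MTT after 3–4 days at 37°C; EC50 for 50% protection by linear regression.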

[2] = Cytotoxicity against African green monkey Vero 76 cells assessed as cell viability after 48 to 96 hrs by crystal violet staining; assay type: cell-based; conditions: chlorocebus sabaeus
[3] = Cytotoxicity against BHK cells assessed as cell viability after 48 to 96 hrs by MTT assay; assay type: cell-based, Mesocricetus auratus; conditions: hamster
Coxsackievirus B5 = assay: Antiviral activity against Human coxsackievirus B5 ATCC VR-29 infected in African green monkey Vero 76 cells assessed as reduction of virus-plaque formation after 3 days by crystal violet staining; assay type: functional, organism-based; conditions: Enterovirus B, ATCC VR-29, Vero, 72 h
Method in brief: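 Plaque reduction: Vero-76 at 2x10^5 cells/well grown to confluent monolayers, infected 2 h at 50–100 PFU/well; after removing unadsorbed virus, overlay of D-MEM, 1% inactivated FBS, 0.75% methylcellulose with or without serial compound dilutions; 3 days at 37°C, fixed and stained with crystal violet in 50% ethanol, plaques counted; EC50 by linear regression.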

Poliovirus 1 = assay: Antiviral activity against Poliovirus type 1 ATCC VR-1562 infected in African green monkey Vero 76 cells assessed as reduction of virus-plaque formation after 2 days by crystal violet staining; assay type: functional, organism-based; conditions: Enterovirus C, ATCC VR-1562, Vero, 48 h
[4] = test system: Mycobacterium tuberculosis; assay: Antimycobacterial activity against Mycobacterium tuberculosis H37Rv ATCC 25618; assay type: functional
Method in brief: (§1)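 Classical test-tube successive-dilution method in Youmans' modification of Proskauer and Beck liquid medium with 10% bovine serum. Inoculum came from 14-day cultures. DMSO stock was 10 mg/mL, diluted geometrically in medium. Tubes were incubated at 37 °C. Concentrations tested were 3.1, 6.2, 12.5, 25, 50 and 100 µg/ml. MIC is the minimum concentration inhibiting growth relative to compound-free tubes.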

[5] = test system: Mycobacterium tuberculosis; assay: Antimycobacterial activity against drug-sensitive Mycobacterium tuberculosis Spec. 192; assay type: functional; method in brief: as §1
[6] = Cytotoxicity against human MT4 cells; assay type: cell-based
[7] = Cytotoxicity against bovine MDBK cells assessed as cell viability after 48 to 96 hrs by MTT assay; assay type: cell-based, Bos taurus; conditions: cattle

Structure (SMILES)	CC50 [2]	CC50 [3]	CC50 [6]	further results
C[C@@]1(O)[C@H](O)[C@@H](CO)O[C@H]1n1ccc(N)nc1=O	> 100 µM	> 10 µM		EC50 [1]: 16 µM; EC50 (Coxsackievirus B5): 18 µM; EC50 (Poliovirus 1): 7.3 µM
COc1c(C)c2c(c(O)c1C/C=C(\C)CCC(=O)O)C(=O)OC2 [MYCOPHENOLIC ACID]	> 100 µM			
O=c1cnn([C@@H]2O[C@H](CO)[C@@H](O)[C@H]2O)c(=O)[nH]1 [6-AZAURIDINE]	12 µM			
NNC(=O)c1ccncc1 [ISONIAZID]				MIC [4]: 6.25 µg/mL (≈ 45.6 µM); MIC [5]: 12.5 µg/mL (≈ 91.1 µM)
O=C1Nc2ccc(Cl)cc2[C@@](C#CC2CC2)(C(F)(F)F)O1 [EFAVIRENZ]			40 µM	
FC(F)(F)c1cccc(NC(=S)Nc2ccc(Cl)c(Cl)c2)c1	16 µM	9.5 µM	9 µM	CC50 [7]: 10 µM
